From publication PMC2606940 (The Journal of General Physiology, 2009)
Positions count from the first letter of the chain named. Read-outs that look alike come from different tables or passages of the source.

Columns and labels:
[1] = biological target: T1, CLC-0 E166I mutant (Torpedo marmorata, UniProt P21564, C212S/E166I); type: cell-based; conditions: read-out: Apparent affinity (K1/2)
T1 sequence (P21564 1-805 E166I/C212S): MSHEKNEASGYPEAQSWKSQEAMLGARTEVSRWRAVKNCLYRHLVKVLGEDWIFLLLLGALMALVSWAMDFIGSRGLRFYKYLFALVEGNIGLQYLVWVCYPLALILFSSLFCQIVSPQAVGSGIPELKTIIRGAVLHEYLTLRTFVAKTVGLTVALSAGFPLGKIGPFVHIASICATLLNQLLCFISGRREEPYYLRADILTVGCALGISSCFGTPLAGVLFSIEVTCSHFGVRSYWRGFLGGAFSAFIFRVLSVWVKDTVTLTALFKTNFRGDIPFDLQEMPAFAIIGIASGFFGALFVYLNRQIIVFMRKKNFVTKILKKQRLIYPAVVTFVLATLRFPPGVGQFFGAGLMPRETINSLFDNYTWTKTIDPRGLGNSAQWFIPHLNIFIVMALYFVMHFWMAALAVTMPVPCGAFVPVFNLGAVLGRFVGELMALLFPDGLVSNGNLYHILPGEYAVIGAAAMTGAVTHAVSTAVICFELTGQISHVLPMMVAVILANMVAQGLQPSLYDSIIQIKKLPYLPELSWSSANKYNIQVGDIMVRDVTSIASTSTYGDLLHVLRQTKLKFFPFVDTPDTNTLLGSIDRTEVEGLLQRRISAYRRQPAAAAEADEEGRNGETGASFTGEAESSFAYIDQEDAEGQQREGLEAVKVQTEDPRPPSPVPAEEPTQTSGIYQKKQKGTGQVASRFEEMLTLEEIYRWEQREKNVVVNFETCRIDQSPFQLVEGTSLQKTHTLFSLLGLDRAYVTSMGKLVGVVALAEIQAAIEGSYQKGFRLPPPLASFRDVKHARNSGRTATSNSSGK
In short: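 CLC-0 mutants in the C212S background were transfected into HEK293 cells with lipofectamine and recorded 1–3 d later as excised inside-out patches. Both sides held 130 mM NaCl, 5 mM MgCl2, 10 mM HEPES and 1 mM EGTA, pH 7.4. CPA was perfused continuously onto the cytoplasmic face. Steady-state current over the last 10 ms was normalized to bracketing blocker-free controls and fitted to a Langmuir function for K1/2. Values are mean ± SEM of ~4–6 patches.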

[2] = biological target: T2, CLC-0 E166Q mutant (Torpedo marmorata, UniProt P21564, C212S/E166Q); type: cell-based
T2 sequence (P21564 1-805 E166Q/C212S): T1 sequence (P21564 1-805 E166I/C212S) with I166Q
In short: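 HEK293 cells expressed C212S-background CLC-0 mutants and were recorded 1–3 d post-transfection as inside-out patches in symmetrical 130 mM NaCl, 10 mM HEPES, pH 7.4. CPA, fatty acids or alkyl sulfates flowed continuously on the cytoplasmic side. C10–C12 compounds were diluted into bath solution from 10 mM DMSO stocks. Test steps ran from +80 to −160 mV after a +80 mV prepulse. Steady-state current was normalized to the mean of pre- and post-blocker controls, and a Langmuir K1/2 was taken at each voltage from ~4–6 patches.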

[3] = read-out: Apparent affinity (K1/2), −60 mV
[4] = read-out: Apparent affinity (K1/2), −80 mV
[5] = read-out: Apparent affinity (K1/2), −100 mV
[6] = read-out: Apparent affinity (K1/2), −120 mV
[7] = read-out: Apparent affinity (K1/2), −140 mV
[8] = read-out: Apparent affinity (K1/2), −160 mV

IC50 ([2]; read-out: Apparent affinity (K1/2), −40 mV) [µM] | IC50 ([2]; read-out: K1/2, Fig. 10 D) [µM] | Compound | IC50 ([1]; −40 mV) [µM] | IC50 ([1]; −60 mV) [µM] | IC50 ([1]; −80 mV) [µM] | IC50 ([1]; −100 mV) [µM] | IC50 ([1]; −120 mV) [µM] | IC50 ([1]; −140 mV) [µM] | IC50 ([1]; −160 mV) [µM] | IC50 [2, 3] [µM] | IC50 [2, 4] [µM] | IC50 [2, 5] [µM] | IC50 [2, 6] [µM] | IC50 [2, 7] [µM] | IC50 [2, 8] [µM] | inhibition of current ([2]; 300 μM CPA, −160 mV) [%]
17800 ± 1500 | ~1000 | CCCCCCCC(=O)O [octanoate] | 218 ± 49 | 136 ± 26 | 79 ± 13 | 45 ± 7 | 26 ± 3 | 15 ± 2 | 9 ± 1 | 11400 ± 690 | 6940 ± 360 | 4210 ± 240 | 2530 ± 160 | 1450 ± 100 | 880 ± 90 | –
– | – | O=C(O)COc1ccc(Cl)cc1 [CPA, p-chlorophenoxy acetate] | 1250 ± 230 | 683 ± 85 | 384 ± 41 | 220 ± 24 | 117 ± 11 | 68 ± 8 | 39 ± 4 | 19700 ± 900 | 14000 ± 700 | 9710 ± 480 | 6840 ± 310 | 4710 ± 150 | 3340 ± 80 | < 10
